Bioassay records as filed in PubChem BioAssay.
dFosB act: enhances mouse delta FosB homodimer DNA binding; actives 0.99% (n = 340,000); AID 493131; purified delta FosB, TAMRA-CDK5 oligo fluorescence polarization; percent of positive-control signal above neutral wells; activation, % at 25 µM;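 active = mean activation above about 17%, with every replicate also reaching it, limit read from the data, passing the limit was not always enough; inconclusive = only one of the two conditions met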
Target sequence (P13346 whole entry, looked up): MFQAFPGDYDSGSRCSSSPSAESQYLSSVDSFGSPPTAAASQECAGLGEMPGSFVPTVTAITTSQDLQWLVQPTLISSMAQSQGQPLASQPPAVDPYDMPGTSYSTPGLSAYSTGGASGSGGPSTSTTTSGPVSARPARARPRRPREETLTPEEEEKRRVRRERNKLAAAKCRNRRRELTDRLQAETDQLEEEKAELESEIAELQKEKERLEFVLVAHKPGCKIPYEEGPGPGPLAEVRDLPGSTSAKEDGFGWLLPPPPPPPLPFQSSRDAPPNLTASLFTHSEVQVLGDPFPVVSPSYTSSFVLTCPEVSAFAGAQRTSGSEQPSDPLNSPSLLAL
Xi reactivation: activators of X-chromosome reactivation in mouse fibroblasts. actives 0.055% (n = 360,000). activation, % at 7.58 µM. XiGFP mouse fibroblasts, % GFP-positive cells imaging, 3 d; cells co-treated with 5-aza-dC sensitizer; scaled so ellipticine positive control = 100%;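 active = mean normalized replicate activation at least 10% and every replicate at or above 10%; inconclusive = only one of the two criteria met; inactive = mean below 10% and not all replicates reach 10%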
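Material: XiGFP fibroblasts, SV40-immortalized. Buffer or medium: DMEM plus 5-aza-dC sensitizer. Compound: single concentration per compound, delivered by pin transfer. Times: 3 days compound exposure. Controls: ellipticine 6 µM.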
SR-BI DiI-HDL act: SR-BI HDL lipid transfer activation. CHO ldlA[mSR-BI] cells, DiI-HDL uptake fluorescence, 3 h; 100 = double the neutral-control signal. activation, % at 12.5 µM. actives 0.096% (n = 320,000). AID 504775;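 active = mean replicate activation of at least 60% and every replicate at or above 60%; inconclusive = mean or all-replicate condition met, but not both; inactive = mean below 60% and not all replicates reaching 60%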
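system = CHO ldlA[mSR-BI] cells, LDL receptor-null, SR-BI overexpressing | medium = Ham's F12 with 0.5% BSA, HEPES 25 mM, pH 7.4 | probe or stimulus = DiI-HDL 10 µg/mL | compound dosing = single-point compound dose | incubation = compound exposure 3 h, 37 °C | technique = DiI fluorescence, bottom read | read-out = cell-associated DiI fluorescence as measure of HDL uptake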
Ecoli rRNA inh: inhibitors of bacterial rRNA selective over humanized ribosomes. AID 720706. actives 1.6% (n = 350,000). GFP signal change (wild-type ribosome), % (concentration not given with the values). E. coli WT GFP vs humanized-ribosome RFP mutants, fluorescence, 24 h; stronger effect = lower value; DMSO median 0, no signal -100;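 active = significant combined selectivity score with lowered wild-type GFP, culture density cut under 30%, mutant RFP and density less affected; inactive = any of these conditions unmet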
PvdQ acylase: P. aeruginosa PvdQ acylase inhibition | actives 0.063% (n = 340,000) | AID 488965 | purified PvdQ acylase, fluorescence plate reader | inhibition, % at 10 µM; in the data active = inhibition above about 30%, passing the limit was not always enough; inconclusive = no clear call, values can overlap the other calls
SR-BI HDL uptake: mouse SR-BI HDL lipid transfer inhibition. Q61009. ldlA[mSR-BI] CHO cells, DiI-HDL uptake fluorescence, 3 h. inhibition, % at 12.5 µM. actives 0.96% (n = 320,000);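 active = mean replicate inhibition of at least 70% and a set share of replicates each scoring 70 or more; inconclusive = meets just one of the two criteria; inactive = fails both criteria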
Of the large screens only hits and unclear results are named; the others gave an inactive call; ! = not confirmed by another sample. Compounds with a hit are over-represented: about 2.6% of the library has one in this group of screens.

CCOc1ccccc1NC(=O)C1C2CCC3C(CCC21)C3(Cl)Cl (configuration not stated)	SR-BI HDL uptake 73 (no result: Ecoli rRNA inh)
Cc1c(-n2cc(C(=O)c3ccccc3O)cc(C#N)c2=O)c(=O)n(-c2ccccc2)n1C	none (no result: Xi reactivation, Ecoli rRNA inh)
COc1cc(N=C2C(=O)N3CCCc4cccc2c43)cc(OC)c1	none (no result: Ecoli rRNA inh)
Cc1noc(C)c1NC(=O)Nc1ccc2c(c1)C(=O)N([C@H](C)CO)C[C@H](C)[C@@H](CN(C)S(=O)(=O)c1ccc(F)cc1)O2	none
NC(=S)NN=C(c1ccc(F)cc1)C1CC1	SR-BI HDL uptake 90
O=C(N/N=C/c1c(O)ccc2ccccc12)c1cccc(C(F)(F)F)c1	SR-BI HDL uptake 137 (no result: Ecoli rRNA inh)
O=C(/C=C/c1ccccc1)Nc1ccc2c(c1)C(=O)NC2=O	none
CC1CC(C)CN(C(=O)c2ccc(-c3ccc([N+](=O)[O-])cc3)o2)C1 (configuration not stated)	Ecoli rRNA inh -21
CCOc1cccc(CNCCO)c1OCc1ccc(Cl)cc1Cl	none
COc1ccc(OCCN2C(=O)NC(C)(c3ccc(C)cc3)C2=O)cc1 (configuration not stated)	none (no result: Xi reactivation, Ecoli rRNA inh)
CN=c1scc(-c2ccco2)n1/N=C/c1ccc(O)c(O)c1	SR-BI HDL uptake 73
CCOc1ccccc1NC(=O)c1ccc2[nH]c(C)c(C)c2c1	none (no result: SR-BI DiI-HDL act, SR-BI HDL uptake)
COc1ccccc1Oc1cn[nH]c1-c1ccc(O)cc1O	Ecoli rRNA inh -21
Nc1[nH]c(C(=O)c2ccccc2)c(-c2ccccc2[N+](=O)[O-])c1C(=O)NCCc1c[nH]c2ccccc12	Ecoli rRNA inh -38 (no result: dFosB act, SR-BI DiI-HDL act, PvdQ acylase, SR-BI HDL uptake)
COC(=O)C1=C(C)C(c2ccc(OC)cc2OC)NC(=O)N1 (configuration not stated)	none (no result: Xi reactivation, Ecoli rRNA inh)
Cc1ccc(NC(=O)CCN2C(=O)c3ccccc3Sc3ncccc32)cc1	none
CCc1ccccc1NC(=S)NCC1CCN(c2ccc(OC)cc2)C1 (configuration not stated)	Ecoli rRNA inh -18 (no result: SR-BI DiI-HDL act, SR-BI HDL uptake)
O=C(C1CC1)N1CC2(C1)[C@H](c1ccccc1)[C@H](CO)N2S(=O)(=O)c1ccccc1	none (no result: dFosB act, SR-BI DiI-HDL act, PvdQ acylase, SR-BI HDL uptake)
CCOc1cccc2sc(NN)nc12	none
Cc1cccc(Nc2c([N+](=O)[O-])cc(C(=O)N3CC(=O)Nc4ccccc43)cc2[N+](=O)[O-])c1	SR-BI HDL uptake 82
COC(=O)C1=C(C)N(C)C(=S)N(C)C1c1cccc(Br)c1 (configuration not stated)	Ecoli rRNA inh -34
O=C(CCNC(=O)c1ccccc1)OCC(=O)c1cccc(Cl)c1	none
Cc1ccc(C(=O)NCCN2CCN(C(=O)c3ccc(C)c(C)c3)CC2)cc1C	SR-BI HDL uptake inconclusive
O=C(Nc1ccc(F)cc1)N[C@H]1CC[C@H](CCNS(=O)(=O)c2cccc(Cl)c2)O[C@@H]1CO	Ecoli rRNA inh -17.4! (no result: dFosB act, SR-BI DiI-HDL act, PvdQ acylase, SR-BI HDL uptake)
O=C(CCc1nc2ccccc2s1)c1ccccc1	none (no result: Ecoli rRNA inh)
Cc1cc(N2CCC(C)CC2)n2nc(C)c(-c3ccccc3)c2n1	SR-BI HDL uptake 75 (no result: Xi reactivation, Ecoli rRNA inh)
COc1ccc(-c2c(C)nn3c(N4CCN(Cc5ccccc5)CC4)cc(C)nc23)cc1OC	SR-BI HDL uptake 77
O=C(NCCO)c1cc2c([nH]c3ccccc32)c(-c2ccccc2)n1	Ecoli rRNA inh -28 (no result: SR-BI DiI-HDL act, SR-BI HDL uptake)
CN(C)c1ccc(/C=N/NC(=O)c2cc(-c3ccc4c(c3)OCO4)n[nH]2)cc1	none
CC(=O)Nc1ccc(S(=O)(=O)Nc2nc3ccccc3nc2Nc2ccc(C(=O)O)c(O)c2)cc1	none
COCCNC(=O)c1cccc(OC2CCN(Cc3ccc(Cl)c(F)c3)CC2)c1	none
Cn1nc(CC(=O)Nc2ccc(N3CCN(C(=O)OC(C)(C)C)CC3)cc2)c2ccccc2c1=O	dFosB act 21 (no result: Xi reactivation, Ecoli rRNA inh)
COc1ccc2nc(SCC(=O)NN)cc(C)c2c1	none (no result: Xi reactivation, Ecoli rRNA inh)
COc1cccc(/C=C/C2=CC(C)(C)NC(=S)N2)c1	SR-BI HDL uptake 78
CCOc1cccc(CNc2ccc(O)cc2)c1OCc1ccc(Cl)cc1Cl	SR-BI HDL uptake 80 (no result: Xi reactivation, Ecoli rRNA inh)
Cn1nc(C(F)(F)F)c(-c2ccc(F)cc2)c1NC(=O)Nc1ccc(F)cc1	Ecoli rRNA inh -30
CC(C)(C)c1ccc(C(=O)NC(=O)CSc2n[nH]c(N)n2)cc1	none
COc1cccc(-c2nn(C)c3sc(C(=O)NCCCN(C)Cc4ccccc4)cc23)c1	none
CC(=O)Oc1ccc2c(=O)c(-c3ccccc3)coc2c1	Xi reactivation inconclusive, Ecoli rRNA inh -24
COCCNC(=S)N1CCN(c2nc(-c3ccc(F)cc3)cs2)CC1	none
O=C(Nc1ccccc1Cl)C1C2CCC3C(CCC21)C3(Cl)Cl (configuration not stated)	none
CC(C)(C)c1ccc(OCCCC(=O)NNC(=O)c2ccccc2O)cc1	SR-BI HDL uptake 120
Cc1cc(C(=O)Nc2sc3c(c2C#N)CCCC3)no1	Ecoli rRNA inh -31 (no result: Xi reactivation)
N[C@H]1C(O)O[C@H](CO)[C@@H](O)[C@@H]1O (some centres not stated)	none (no result: Ecoli rRNA inh)
C=CCN1C(=O)C(CCCC)NC1=S (configuration not stated)	none (no result: Ecoli rRNA inh)
N#Cc1c(NC(=O)CSC2=NCCS2)sc2c1CCCC2	SR-BI HDL uptake 82 (no result: Xi reactivation, Ecoli rRNA inh)
CC(C)(C)C1CCC(OCC(O)CN2CCN(c3ccccn3)CC2)CC1 (configuration not stated)	Ecoli rRNA inh -35
COc1ccc(C(=O)Nc2ccccc2C(=O)NC(Cc2ccc(O)cc2)C(=O)NNC(=O)c2ccccc2)cc1 (configuration not stated)	none (no result: Ecoli rRNA inh)
CC(C)C[C@H]1CN([C@@H](Cc2ccc(O)cc2)CN2CCC[C@H]2CN2C(=O)C(=O)NC[C@@H]2Cc2ccccc2)C(=O)C(=O)N1CCc1ccccc1	none (no result: dFosB act, SR-BI DiI-HDL act, PvdQ acylase, SR-BI HDL uptake)
CC(C)OC(=O)Nc1ccc(Oc2c(F)c(F)c(F)c(F)c2F)cc1	none (no result: Xi reactivation, Ecoli rRNA inh)
COc1ccc2c(c1)-c1nc(NC(=O)c3cccs3)sc1CC2	SR-BI HDL uptake 79 (no result: Xi reactivation, Ecoli rRNA inh)
COc1ccc(NC(=O)c2ccc3[nH]c(C)c(C)c3c2)c(OC)c1	Ecoli rRNA inh -14.7, SR-BI HDL uptake 109.4
CC1CCN(CCOCCOc2ccc(Cl)cc2Br)CC1	Ecoli rRNA inh -30 (no result: Xi reactivation)
CO[C@H]1CN(C)C(=O)c2cc(NC(=O)Cc3ccccc3)ccc2OC[C@H](C)N(CC2CC2)C[C@@H]1C	none (no result: dFosB act, SR-BI DiI-HDL act, PvdQ acylase, SR-BI HDL uptake)
COCC(C)NC(=O)c1cc(OC)cc(OC)c1 (configuration not stated)	none
CCN1C(=O)N[C@@H](c2cccc(C(F)(F)F)c2)[C@H](C(C)=O)[C@H]1C	none
CC(NC(=O)NC12CC3CC(CC(C3)C1)C2)C1CCCO1 (configuration not stated)	none (no result: Xi reactivation, Ecoli rRNA inh)
Cc1cc(F)ccc1NC(=O)CCc1c(C)nn(-c2ccc(N3CCCCC3)nn2)c1C	SR-BI HDL uptake 82
